Screening results deposited in PubChem BioAssay by several laboratories.
Most compounds without a hit are left out; they make up all but 3.4% or so of the library.
MEKK3 PB1 HTS: modulators of MEKK3-MEK5 PB1 binding, primary screen, biochemical, wildtype MEKK3, multiplex bead flow cytometry, Alexa488-MEK5; binding response (% of control), % at 10 µM; actives 1.4% (n = 290,000); bead-based flow cytometry, Alexa488-MEK5 binding to MEKK3; actives lie on both sides; 0 = blocked by unlabeled MEK5, 100 = vehicle;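 active = binding response more than 3 SD above or below the average of its plate-row segment, actives on both sides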;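 note: Alexa488 bead fluorescence after subtracting the streptavidin-only scavenger bead signal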
Target sequence (Q99759 whole entry, looked up): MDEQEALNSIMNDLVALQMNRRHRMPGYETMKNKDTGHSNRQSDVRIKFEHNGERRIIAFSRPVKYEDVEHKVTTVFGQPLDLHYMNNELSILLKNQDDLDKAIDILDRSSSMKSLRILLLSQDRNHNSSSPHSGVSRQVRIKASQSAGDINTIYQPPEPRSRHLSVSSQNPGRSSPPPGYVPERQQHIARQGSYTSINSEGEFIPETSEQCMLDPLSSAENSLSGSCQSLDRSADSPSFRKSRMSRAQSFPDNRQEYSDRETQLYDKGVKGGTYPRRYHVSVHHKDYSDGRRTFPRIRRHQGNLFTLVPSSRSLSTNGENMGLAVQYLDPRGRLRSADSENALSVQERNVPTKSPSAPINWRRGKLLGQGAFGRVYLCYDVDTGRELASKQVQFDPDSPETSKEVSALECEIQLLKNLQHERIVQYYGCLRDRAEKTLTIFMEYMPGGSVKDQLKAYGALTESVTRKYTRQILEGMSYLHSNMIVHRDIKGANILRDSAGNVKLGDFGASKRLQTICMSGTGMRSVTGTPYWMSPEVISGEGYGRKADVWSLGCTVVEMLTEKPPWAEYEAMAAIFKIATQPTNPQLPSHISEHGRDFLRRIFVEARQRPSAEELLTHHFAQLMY
MEKK2 WT-MEK5: modulators of MEK5 binding to wildtype MEKK2, primary screen, biochemical, multiplex bead flow cytometry, Alexa488-MEK5; actives 1.1% (n = 290,000); binding response (% of control), % at 10 µM; Mitogen-activated protein kinase kinase kinase 2 (Homo sapiens), Q9Y2U5; Alexa488-MEK5 binding to MEKK2 WT; actives lie on both sides; in the data active = binding response below about 67% or above about 130%
IMP-1 inh: IMP-1 metallo-beta-lactamase inhibitors, primary screen, biochemical, epi-absorbance readout, Pseudomonas aeruginosa enzyme | purified IMP-1, nitrocefin hydrolysis, epi-absorbance fluorescence | inhibition, % at 5.6 µM | actives 0.45% (n = 290,000) | AID 1556, 2009;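 active = inhibition above the mean plus 3 SD of all compounds in the same screening run, cut at about 4.5% in these data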;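 note: 0% = IMP-1 with DMSO and 100% = DMSO wells lacking enzyme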
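assay system = purified recombinant IMP-1 metallo-beta-lactamase enzyme | schedule = 15 min preincubation plus 25 min reaction at 25 °C | signal = Epi-absorbance fluorescence, 480 nm excitation, 530 nm emission | read-out basis = percent inhibition from optical density relative to buffer-blank wells | controls = IMP-1 with DMSO as 0%, enzyme-free DMSO as 100%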
VIM-2 inhibitor: VIM-2 metallo-beta-lactamase inhibitors, primary screen, biochemical, epi-absorbance readout, Pseudomonas aeruginosa enzyme | purified VIM-2, nitrocefin hydrolysis, epi-absorbance fluorescence | inhibition, % at 5.6 µM | actives 0.89% (n = 290,000) | AID 1527, 2009;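 active = inhibition above the mean of all tested compounds plus 3 SD, cutoff set per screening run, cut at about 7.5% in these data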;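 note: red hydrolysis product quenches plate fluorescence so inhibitors raise well fluorescence; 0% = enzyme with DMSO and 100% = DMSO without enzyme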
MEKK2mut PB1 HTS: MEK5 binding signal on mutant MEKK2 PB1, primary screen, biochemical, multiplex bead flow cytometry, Alexa488-MEK5 | Alexa488-MEK5 binding to MEKK2 mutant | percent response, % at 10 µM | actives 0.35% (n = 290,000) | AID 1530, 2009; in the data active = percent response above about 24%, passing the limit was not always enough
MEKK2wt confirm: modulators of MEK5 binding to wildtype MEKK2, confirmation, biochemical, single concentration, multiplex bead flow cytometry; shares compounds with MEKK3 PB1 HTS; Alexa488-MEK5 binding to MEKK2 WT; actives lie on both sides; binding response (% of control), % at 10 µM; actives 2.4% (n = 5,900); AID 1892, 2009; in the data active = binding response below about 16% or above about 210%; inactive = in between
MEKK2mut-MEK5: mutant MEKK2 PB1-MEK5 binding signal retest – biochemical, single concentration, multiplex bead flow cytometry, confirmation; Alexa488-MEK5 binding to MEKK2 mutant; shares compounds with MEKK3 PB1 HTS; actives 2% (n = 5,900); percent response, % at 10 µM; in the data active = percent response mostly above about 71%, no sharp cut-off; inactive = mostly below about 38%;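 note: higher means compound restores mutant binding toward wildtype level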
MEKK3-MEK5 inh: MEKK3 wild-type PB1 binding to MEK5, inhibitors, confirmation, biochemical, bead multiplex flow cytometry, single concentration, wildtype. binding response (% of control), % at 10 µM. actives 1.8% (n = 5,900). Alexa488-MEK5 binding to MEKK3; hits give low values. shares compounds with MEKK3 PB1 HTS;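 active = binding response below 72% of control, or above a set upper limit, though filed actives all read lower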;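 note: 100% = DMSO only wells and 0% = binding blocked by excess unlabeled MEK5; lower values mean stronger disruption of MEK5 binding to MEKK3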
* = called active by the depositor; x = not tested or not shown; [ ] = remark or other dose.

SMILES | MEKK3 PB1 HTS | MEKK2 WT-MEK5 | IMP-1 inh | VIM-2 inhibitor | MEKK2mut PB1 HTS | MEKK2wt confirm | MEKK2mut-MEK5 | MEKK3-MEK5 inh
O=C(CSc1nc2ccccc2s1)Nc1ccc2c(c1)OCO2 | 158* | 104 | -3 | -2 | 1 | 99 | -3 | 102
O=C(NC1CCN(Cc2ccccc2)CC1)c1cccc(S(=O)(=O)Nc2cc(C(F)(F)F)ccc2Cl)c1 | 90 | 94 | 1 | -3 | -4 | x | x | x
CC(OC(=O)CCc1nc2ccccc2c(=O)[nH]1)C(=O)Nc1ncc(Cl)cc1Cl (configuration not stated) | 101 | 98 | -1 | 1 | -5 | x | x | x
O=C(NCCc1ccccc1)c1cccc([N+](=O)[O-])c1 | 130* | 107 | -2 | 0 | 0 | 101 | 4 | 102
Cc1cc(C)nc(SCCC(=O)N2CCOCC2)n1 | 123* | 123 | -1 | 0 | 11 | 99 | -1 | 100
CCCCn1c(SCC(=O)N2CCOCC2)nnc1-c1ccoc1C | 128* | 107 | -6 | -2 | 2 | 104 | 10 | 105
O=C(COc1ccc2c(-c3ccccc3)cc(=O)oc2c1)NCCCN1CCOCC1 | 107 | 105 | -2 | -1 | 10 | x | x | x
O=C1C(Cl)=C(N2CCCCC2)C(=O)C(Cl)=C1c1cnc(N2CCCCC2)s1 | 62*[inhibitor] | 60*[inhibitor] | 4 | 1 | -20 | 72 | -7 | 85
COc1cc(/C=N/n2cnnc2)ccc1OS(=O)(=O)c1ccccc1[N+](=O)[O-] | 101 | 83 | -4 | -2 | -2 | x | x | x
CCOc1ccc(C(CC(=O)O)NC(=O)COc2ccccc2OC)cc1OC (configuration not stated) | 103 | 99 | -4 | -3 | -3 | x | x | x
Cn1c(CNC(=O)c2ccco2)nnc1SCC(=O)N1c2ccccc2Sc2ccccc21 | 102 | 107 | -2 | -1 | 4 | x | x | x
COc1ccc2c(c1)O[C@@H](c1cccc(C(F)(F)F)c1)[C@H](OC(=O)NCCc1ccc(OC)c(OC)c1)C2=O | 93 | 93 | -3 | -2 | -4 | x | x | x
Cc1cc(Nc2ncc(Cl)cc2Cl)n(-c2ccccc2)n1 | 139* | 108 | -2 | -2 | 1 | 110 | 6 | 104
CCOC(=O)C(NC(=O)NCc1ccc(F)cc1)(OCC)C(F)(F)F (configuration not stated) | 128* | 107 | -2 | -1 | 4 | 104 | 1 | 103
Cn1ncc(Br)c1C(=O)NC1CCCCC1 | 101 | 98 | -1 | -1 | 2 | x | x | x
COC(=O)[C@@H](NCc1cccc(CN[C@H](C(=O)OC)c2ccccc2)c1)c1ccccc1 | 107 | 163* | 0 | 2 | 8 | 91 | -7 | 93
COC(=O)c1ccc(NC(=S)Nc2ccccc2)cc1 | 98 | 100 | -1 | -3 | 2 | x | x | x
CCOC(=O)CCCCC(=O)c1[nH]c(=O)[nH]c1CSc1nnc2c3cc(Br)ccc3n(C)c2n1 | x | x | -3 | -2 | x | x | x | x
COc1ccc(NS(=O)(=O)c2cccc(C(=O)NC3CCN(Cc4ccccc4)CC3)c2)cc1 | 77*[inhibitor] | 110 | -4 | -3 | -4 | 120 | 7 | 105
Cc1ccc(Nc2nc(NCCCN3CCOCC3)nc(N)c2[N+](=O)[O-])cc1C | 106 | 148* | 0 | 6 | 21 | 131 | 15 | 102
